Test results: ChEMBL document CHEMBL1641417, “Cytotoxicity and topoisomerase I/II inhibition of glycosylated 2-phenyl-indoles, 2-phenyl-benzo[b]thiophenes and 2-phenyl-benzo[b]furans” (Bioorg Med Chem, 2011)
Activity calls are given as the source filed them. No cut-off for these calls is given here.

Key:
MCF7 [1] = assay: Cytotoxicity against human MCF7 cells after 72 hrs by MTS assay; settings: MCF7, 72 h
[2] = Cytotoxicity against human CRL7761 cells after 3 days by MTS assay; type: cell-based; settings: 72 h
Method in brief: (§1)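 Non-tumour cells were CRL-7761 human skin, Vero monkey kidney (DMEM high glucose, 5% FBS, 10 mM HEPES) and NIH/3T3 mouse (DMEM, 10% calf serum). Cells were seeded, left 24 h, then switched to serum-free DMEM-F12 with albumin, transferrin and insulin, with or without compound. Exposure was 3 days at 37 °C.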

HT-29 [3] = assay: Cytotoxicity against human HT-29 cells after 72 hrs by MTS assay; settings: HT-29, 72 h
HepG2 [4] = assay: Cytotoxicity against human HepG2 cells assessed as cell viability at 25 uM after 24 hrs by MTS assay; type: functional; settings: HepG2, 24 h, read-out: Activity
[5] = molecular target: DNA topoisomerase 2-alpha (Homo sapiens) (UniProt P11388); assay: Inhibition of human recombinant DNA topoisomerase 2alpha-mediated DNA cleavage assessed as decrease in relaxation of supercoiled plasmid substrate DNA at 20 uM after 30 mins by agarose gel electrophoresis
Vero = assay: Cytotoxicity against african green monkey Vero cells after 3 days by MTS assay; type: cell-based; settings: Chlorocebus sabaeus, 72 h
Method in brief: as §1

[6] = molecular target: DNA topoisomerase 2-alpha (Homo sapiens) (UniProt P11388); assay: Induction of poisoning activity in human recombinant DNA topoisomerase 2alpha assessed as enhancement of in relaxation of supercoiled plasmid substrate DNA at 100 uM after 30 mins by agarose gel electrophoresis
Method in brief: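 For topo IIα cleavage, 0.25 µg supercoiled pRYG was incubated with 4 units of human topoisomerase IIα (p170) in Tris buffer with 2 mM ATP and 10 mM MgCl2 for 30 min at 37 °C. Workup was SDS stop, proteinase K, extraction and agarose electrophoresis. Poisoning was judged by appearance of a linear DNA band.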

HT-29 [7] = assay: Cytotoxicity against human HT-29 cells at 25 uM after 72 hrs by MTS assay
[8] = molecular target: T1, DNA topoisomerase 1 (Homo sapiens) (UniProt P11387); assay: Inhibition of human recombinant DNA topoisomerase 1-mediated DNA cleavage assessed as decrease in relaxation of supercoiled plasmid substrate DNA at 40 uM after 30 mins by agarose gel electrophoresis
T1 sequence (whole entry): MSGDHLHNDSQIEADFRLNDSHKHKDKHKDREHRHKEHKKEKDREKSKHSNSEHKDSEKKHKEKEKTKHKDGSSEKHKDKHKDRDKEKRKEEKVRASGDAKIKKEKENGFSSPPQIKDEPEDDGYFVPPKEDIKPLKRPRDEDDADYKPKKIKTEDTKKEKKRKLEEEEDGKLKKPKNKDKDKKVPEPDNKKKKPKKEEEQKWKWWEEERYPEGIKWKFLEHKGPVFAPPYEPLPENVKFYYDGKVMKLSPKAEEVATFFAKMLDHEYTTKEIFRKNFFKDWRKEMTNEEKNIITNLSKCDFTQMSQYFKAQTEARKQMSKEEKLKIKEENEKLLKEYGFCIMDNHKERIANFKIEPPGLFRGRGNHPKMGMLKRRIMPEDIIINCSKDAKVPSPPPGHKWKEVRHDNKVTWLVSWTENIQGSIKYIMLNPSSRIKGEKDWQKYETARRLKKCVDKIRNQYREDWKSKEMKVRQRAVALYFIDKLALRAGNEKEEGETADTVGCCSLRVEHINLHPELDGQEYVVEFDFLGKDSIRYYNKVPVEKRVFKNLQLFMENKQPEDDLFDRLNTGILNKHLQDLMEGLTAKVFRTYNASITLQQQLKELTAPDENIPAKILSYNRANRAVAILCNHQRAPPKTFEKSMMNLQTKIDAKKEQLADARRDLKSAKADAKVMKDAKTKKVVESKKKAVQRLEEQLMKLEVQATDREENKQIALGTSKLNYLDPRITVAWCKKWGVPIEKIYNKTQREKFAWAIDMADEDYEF

[9] = molecular target: T1, DNA topoisomerase 1 (Homo sapiens); assay: Induction of poisoning activity in human recombinant DNA topoisomerase 1 assessed as enhancement of in relaxation of supercoiled plasmid substrate DNA at 100 uM after 30 mins by agarose gel electrophoresis
Method in brief: (§2)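 In the topo I cleavage (poison) assay, the relaxation format was used with 6 units of enzyme for 30 min at 37 °C. Reactions were stopped with SDS, digested with proteinase K and CIA-extracted. DNA was run on 1% agarose with and without ethidium bromide. Poisoning was scored by the presence of the nicked open-circular band, referenced to camptothecin.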

[10] = Cytotoxicity against mouse NIH/3T3 cells after 3 days by MTS assay; type: cell-based; settings: NIH3T3, 72 h
Method in brief: as §1

HepG2 [11] = assay: Cytotoxicity against human HepG2 cells after 72 hrs by MTS assay; settings: HepG2, 72 h
[12] = molecular target: DNA topoisomerase 2-alpha (Homo sapiens) (UniProt P11388); assay: Inhibition of human recombinant DNA topoisomerase 2alpha-mediated DNA cleavage assessed as decrease in relaxation of supercoiled plasmid substrate DNA at 100 uM after 30 mins by agarose gel electrophoresis
[13] = molecular target: T1, DNA topoisomerase 1 (Homo sapiens); assay: Inhibition of human recombinant DNA topoisomerase 1-mediated DNA cleavage assessed as decrease in relaxation of supercoiled plasmid substrate DNA at 100 uM after 30 mins by agarose gel electrophoresis
HepG2 [14] = assay: Cytotoxicity against human HepG2 cells at 25 uM after 72 hrs by MTS assay
Nucleic Acid = assay: Binding affinity to DNA by ethidium bromide staining-based FID assay; parameters: concentration or dose not given beside the values
HT-29 [15] = assay: Cytotoxicity against human HT-29 cells assessed as cell viability at 25 uM after 72 hrs by MTS assay; settings: HT-29, 72 h
[16] = molecular target: DNA topoisomerase 2-alpha (Homo sapiens) (UniProt P11388); assay: Inhibition of human recombinant DNA topoisomerase 2alpha-mediated DNA cleavage assessed as decrease in relaxation of supercoiled plasmid substrate DNA at 40 uM after 30 mins by agarose gel electrophoresis
MCF7 [17] = assay: Cytotoxicity against human MCF7 cells at 25 uM after 72 hrs by MTS assay
MCF7 [18] = assay: Cytotoxicity against human MCF7 cells assessed as cell viability at 25 uM after 72 hrs by MTS assay; settings: MCF7, 72 h
HT-29 [19] = assay: Cytotoxicity against human HT-29 cells assessed as cell viability at 20 uM after 24 hrs by MTS assay; type: functional; settings: HT-29, 24 h, read-out: Activity
[20] = molecular target: T1, DNA topoisomerase 1 (Homo sapiens); assay: Inhibition of human recombinant DNA topoisomerase 1-mediated DNA cleavage assessed as decrease in relaxation of supercoiled plasmid substrate DNA at 5 uM after 30 mins by agarose gel electrophoresis
HepG2 [21] = assay: Cytotoxicity against human HepG2 cells assessed as cell viability at 16 uM after 72 hrs by MTS assay; settings: HepG2, 72 h, read-out: Activity
MCF7 [22] = assay: Cytotoxicity against human MCF7 cells assessed as cell viability at 20 uM after 72 hrs by MTS assay; settings: MCF7, 72 h, read-out: Activity
HepG2 [23] = assay: Cytotoxicity against human HepG2 cells assessed as cell viability at 25 uM after 72 hrs by MTS assay; settings: HepG2, 72 h
[24] = molecular target: T1, DNA topoisomerase 1 (Homo sapiens); assay: Induction of poisoning activity in human recombinant DNA topoisomerase 1 assessed as enhancement of in relaxation of supercoiled plasmid substrate DNA at 25 to 50 uM after 30 mins by agarose gel electrophoresis
Method in brief: as §2

[25] = molecular target: T1, DNA topoisomerase 1 (Homo sapiens); assay: Induction of poisoning activity in human recombinant DNA topoisomerase 1 assessed as enhancement of in relaxation of supercoiled plasmid substrate DNA at 75 to 100 uM after 30 mins by agarose gel electrophoresis
Method in brief: as §2

HT-29 [26] = assay: Cytotoxicity against human HT-29 cells assessed as cell viability at 100 uM after 72 hrs by MTS assay; settings: HT-29, 72 h
HepG2 [27] = assay: Cytotoxicity against human HepG2 cells assessed as cell viability at 100 uM after 72 hrs by MTS assay; settings: HepG2, 72 h
MCF7 [28] = assay: Cytotoxicity against human MCF7 cells assessed as cell viability at 100 uM after 72 hrs by MTS assay; settings: MCF7, 72 h

Chain of DNA topoisomerase 2-alpha (Homo sapiens) (P11388 whole entry): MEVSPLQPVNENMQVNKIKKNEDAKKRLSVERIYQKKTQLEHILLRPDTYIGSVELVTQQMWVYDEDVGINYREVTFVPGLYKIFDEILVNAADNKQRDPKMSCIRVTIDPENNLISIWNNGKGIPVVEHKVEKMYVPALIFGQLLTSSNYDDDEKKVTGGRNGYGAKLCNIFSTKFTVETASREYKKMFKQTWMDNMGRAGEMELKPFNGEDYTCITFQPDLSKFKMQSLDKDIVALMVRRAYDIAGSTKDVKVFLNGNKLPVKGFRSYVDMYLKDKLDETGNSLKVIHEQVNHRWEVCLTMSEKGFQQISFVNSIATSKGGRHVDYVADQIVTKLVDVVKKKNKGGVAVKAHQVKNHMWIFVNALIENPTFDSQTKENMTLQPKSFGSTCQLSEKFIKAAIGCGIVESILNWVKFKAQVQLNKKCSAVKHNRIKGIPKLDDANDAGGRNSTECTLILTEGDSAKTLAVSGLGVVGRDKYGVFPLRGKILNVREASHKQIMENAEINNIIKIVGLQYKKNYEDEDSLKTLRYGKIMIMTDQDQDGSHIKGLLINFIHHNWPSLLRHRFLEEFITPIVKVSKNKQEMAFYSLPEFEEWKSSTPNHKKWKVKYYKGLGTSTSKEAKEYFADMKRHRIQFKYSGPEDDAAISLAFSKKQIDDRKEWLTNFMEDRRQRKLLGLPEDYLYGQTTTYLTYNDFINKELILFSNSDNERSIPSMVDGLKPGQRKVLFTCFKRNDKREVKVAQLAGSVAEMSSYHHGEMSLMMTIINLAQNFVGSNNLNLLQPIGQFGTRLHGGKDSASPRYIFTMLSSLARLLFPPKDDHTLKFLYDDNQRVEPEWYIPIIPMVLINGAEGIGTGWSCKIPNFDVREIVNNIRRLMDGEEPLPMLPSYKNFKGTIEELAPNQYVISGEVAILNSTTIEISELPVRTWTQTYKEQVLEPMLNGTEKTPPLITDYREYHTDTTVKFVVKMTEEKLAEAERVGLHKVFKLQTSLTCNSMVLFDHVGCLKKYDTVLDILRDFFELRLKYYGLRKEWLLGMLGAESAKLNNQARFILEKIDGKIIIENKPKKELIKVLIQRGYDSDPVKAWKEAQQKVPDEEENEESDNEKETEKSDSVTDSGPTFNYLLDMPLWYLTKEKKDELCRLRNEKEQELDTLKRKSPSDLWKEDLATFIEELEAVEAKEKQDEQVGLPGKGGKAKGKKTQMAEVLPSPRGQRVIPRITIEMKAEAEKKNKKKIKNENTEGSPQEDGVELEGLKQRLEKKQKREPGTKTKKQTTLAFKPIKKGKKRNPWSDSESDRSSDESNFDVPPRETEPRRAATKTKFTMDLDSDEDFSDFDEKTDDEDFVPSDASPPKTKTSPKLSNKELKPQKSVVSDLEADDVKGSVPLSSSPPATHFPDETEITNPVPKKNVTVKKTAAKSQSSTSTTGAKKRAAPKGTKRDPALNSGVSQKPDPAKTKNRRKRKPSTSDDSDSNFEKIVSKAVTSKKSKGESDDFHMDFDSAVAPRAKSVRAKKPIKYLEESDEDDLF

Structure (SMILES) | IC50 (MCF7 [1]) [µM] | IC50 [2] [µM] | IC50 (HT-29 [3]) [µM] | viability at 25 µM (HepG2 [4]) [%] | inhibition [5] | IC50 (Vero) [µM] | Activity [6] | Activity (HT-29 [7]) [%] | inhibition [8] | Activity [9] | IC50 [10] [µM] | IC50 (HepG2 [11]) [µM] | inhibition [12] [%] | inhibition [13] [%] | Activity (HepG2 [14]) [%] | Activity (Nucleic Acid) [%] | viability at 25 µM (HT-29 [15]) [%] | inhibition [16] | Activity (MCF7 [17]) [%] | viability at 25 µM (MCF7 [18]) [%] | other results
Cc1ccc(S(=O)(=O)n2c(-c3ccccc3)c(C#CCO[C@H]3C[C@H](N)[C@@H](O)[C@H](C)O3)c3ccccc32)cc1 | 4.7 | 24.3 | 7.3 | < 1 | inactive | 11.6 | inactive | 100 | inactive | inactive | 5.8 | 7.7 | 103 | 92.8 | 100 | 49.7 | < 1 | Active | 100 | < 1 | 
COc1cccc2c1C(=O)c1c(O)c3c(c(O)c1C2=O)C[C@@](O)(C(=O)CO)C[C@@H]3O[C@H]1C[C@H](N)[C@H](O)[C@H](C)O1 [DOXORUBICIN] | 16.8 | > 25 | 0.6 | 8 | inactive | 10.4 | inactive |  |  |  | 3.5 | 1 |  |  |  |  | 43 |  |  |  | viability at 20 µM (HT-29 [19]): 43%; inhibition [20]: Active; viability at 16 µM (HepG2 [21]): 8%; viability at 20 µM (MCF7 [22]): 47%
Cc1ccc(S(=O)(=O)n2c(-c3ccccc3)c(C#CCO[C@H]3CC[C@H](N)[C@H](C)O3)c3ccccc32)cc1 | 5.1 | 17.5 | 5.4 | < 1 | inactive | 10.1 | inactive | 100 |  | inactive | 4.9 | 9.5 | 86.2 | 43.2 | 100 | 38.6 | < 1 | Active | 100 | < 1 | 
COc1cccc2c1C(=O)c1c(O)c3c(c(O)c1C2=O)C[C@@](O)(C(C)=O)C[C@@H]3O[C@H]1C[C@H](N)[C@H](O)[C@H](C)O1 [DAUNORUBICIN] | 5.5 | 10.5 | 0.4 |  | inactive | 2.5 |  |  |  |  | 1.8 | 0.7 |  |  |  |  | 11 |  |  |  | viability at 20 µM (HT-29 [19]): 11%; inhibition [20]: Active; viability at 16 µM (HepG2 [21]): 2%; viability at 20 µM (MCF7 [22]): 2%; viability at 25 µM (HepG2 [23]): 2%
CC[C@@]1(O)C(=O)OCc2c1cc1n(c2=O)Cc2cc3ccccc3nc2-1 |  |  |  |  |  |  | inactive |  |  | inactive |  |  |  |  |  |  |  |  |  |  | 
C[C@@H]1O[C@@H](OCC#Cc2c(-c3ccccc3)oc3ccccc23)C[C@H](N)[C@@H]1O | 6.6 | 16.7 | 5.2 | < 1 | inactive | 5.7 | inactive | 100 | inactive | inactive | 4.8 | 3.2 | 6.5 | 77.8 | 100 | 62 | < 1 |  | 100 | < 1 | 
Cc1ccc(S(=O)(=O)n2c(-c3ccccc3)c(C#CCO[C@H]3C[C@H](N)[C@H](O)[C@H](C)O3)c3ccccc32)cc1 | 4.8 | 16.5 | 6.3 | < 1 | inactive | 10.2 | inactive | 100 | inactive | inactive | 5 | 5.9 | 101 | 80.1 | 100 | 47.9 | < 1 | Active | 100 | < 1 | Activity [24]: inactive; Activity [25]: inactive
Ic1c(-c2ccccc2)sc2ccccc12 |  |  |  |  |  |  | inactive |  |  | inactive |  |  |  |  |  |  |  |  |  |  | viability at 100 µM (HT-29 [26]): 89%; viability at 100 µM (HepG2 [27]): 87%; viability at 100 µM (MCF7 [28]): 111%
